≈ marks a conversion by molar mass, not a printed value. Calls of active or inactive are those of the source. The rule behind the calls is not given here.
Legend:
[1] = system: Staphylococcus epidermidis; assay: Antibacterial activity against methicillin-resistant Staphylococcus epidermidis RP62A incubated for 12 to 16 hrs by microtiter method; type: functional; settings: time 12-16 hrs
Method in brief: (§1)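 Single colony grown overnight at 37 °C in TSB, diluted 100-fold and grown to mid-log phase. Equal volumes of cell suspension and peptide serial dilutions in TSB were combined and incubated 37 °C for 12-16 h. Growth read as absorbance at 600 nm. MIC taken as the lowest concentration inhibiting growth. Three repeats, each in duplicate.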

Escherichia coli [2] = assay: Antibacterial activity against Escherichia coli ATCC 25922 incubated for 12 to 16 hrs by microtiter method; type: functional; settings: time 12-16 hrs
Method in brief: (§2)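 Single colonies grown overnight in TSB at 37 °C, diluted 100-fold and grown to mid-log phase. Equal volumes of bacterial suspension and peptide dilutions in TSB mixed and incubated 37 °C for 12-16 h. Growth read as absorbance at 600 nm. MIC taken as lowest concentration inhibiting growth. Three repeats, duplicates each.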

Enterococcus faecalis = assay: Antibacterial activity against Enterococcus faecalis ATCC 700802 incubated for 12 to 16 hrs by microtiter method; type: functional; settings: time 12-16 hrs; method in brief: as §2
Staphylococcus aureus [3] = assay: Antibacterial activity against methicillin-resistant Staphylococcus aureus ATCC 33591 incubated for 12 to 16 hrs by microtiter method; type: functional; settings: time 12-16 hrs; method in brief: as §1
Pseudomonas aeruginosa = assay: Antibacterial activity against Pseudomonas aeruginosa ATCC 27853 incubated for 12 to 16 hrs by microtiter method; type: functional; settings: time 12-16 hrs; method in brief: as §2
[4] = Selectivity index, ratio of HC50 for human RBC to MIC for methicillin-resistant Staphylococcus aureus ATCC 33591; type: toxicity; settings: human red blood cells, read-out: Selectivity Index
[5] = Hemolytic activity against RBC (unknown origin); type: ADME, cell-based, Erythrocyte; settings: red blood cells (erythrocytes)
Cell membrane [6] = assay: Induction of membrane disruption in Escherichia coli at 6 ug/ml measured after 2 hrs by DAPI/propidium iodide staining based fluorescence microscopic analysis; settings: dose 6.0 µg/ml
Method in brief: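 Mid-log bacteria exposed to peptide for 2 h at 37 °C, then centrifuged at 5000g for 15 min and washed with PBS. Stained with PI (5 µg/mL), washed three times in PBS, then stained with DAPI (10 µg/mL), each stain 15 min on ice in the dark. Viewed by fluorescence microscopy with a 100X oil objective.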

Cell membrane [7] = assay: Induction of membrane disruption in methicillin-resistant Staphylococcus aureus ATCC 33591 at 250 ug/ml measured for 30 mins by DiSC35 dye based fluorescence assay; type: subcellular; settings: dose 250.0 µg/ml
Method in brief: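 Mid-log cells washed with 5 mM HEPES and 5 mM glucose. Resuspended at 10^8 CFU/mL in 5 mM glucose, 5 mM HEPES and 100 mM KCl mixed 1:1:1, with 2 µM DiSC3(5), at 37 °C. Fluorescence (ex 622, em 670 nm) followed for 30 min. Peptide at 250 µg/mL added once the minimum was reached, about 20 min. Untreated culture as negative control. At least three repeats in duplicate.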

Cell membrane [8] = assay: Induction of membrane disruption in Escherichia coli at 250 ug/ml measured for 30 mins by DiSC35 dye based fluorescence assay; type: subcellular; settings: dose 250.0 µg/ml
Cell membrane [9] = assay: Induction of membrane disruption in methicillin-resistant Staphylococcus aureus ATCC 33591 at 6 ug/ml measured after 2 hrs by DAPI/propidium iodide staining based fluorescence microscopic analysis; type: subcellular; settings: dose 6.0 µg/ml
Method in brief: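 Mid-log cells exposed to peptide at 37 °C for 2 h. Methods give 10 µg/mL; the legend gives 6 µg/mL. Cells pelleted at 5000g for 15 min and washed in PBS. Stained with PI (5 µg/mL), washed three times in PBS, then stained with DAPI (10 µg/mL), each stain 15 min on ice in the dark. Imaged with a 100X oil objective. Untreated cells as control.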

Escherichia coli [10] = assay: Bactericidal activity against Escherichia coli ATCC 25922 at 25 to 50 ug/ml measured after 60 mins by time-kill assay; type: functional, organism-based; settings: dose 25-50 µg/ml
Method in brief: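 Mid-log TSB cultures at 37 °C diluted to 1 × 10^6 CFU/mL and exposed to 12.5, 25 or 50 µg/mL peptide for 10 min, 30 min, 1 h and 2 h. Aliquots diluted 102 to 104-fold and plated. Colonies counted after overnight incubation at 37 °C and plotted against exposure time.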

Staphylococcus aureus [11] = assay: Bactericidal activity against methicillin-resistant Staphylococcus aureus ATCC 33591 at 50 ug/ml measured after 10 mins by time-kill assay; type: functional, organism-based
Method in brief: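 Cells grown in TSB at 37 °C to mid-log phase, diluted to 1 × 10^6 CFU/mL, then exposed to peptide at 12.5, 25 or 50 µg/mL for 10 min, 30 min, 1 h and 2 h. Samples diluted 102 to 104-fold and plated. Colonies counted after overnight growth at 37 °C and plotted against exposure time.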

Structure (SMILES) | MIC [1] | MIC (Escherichia coli [2]) | MIC (Enterococcus faecalis) | MIC (Staphylococcus aureus [3]) | MIC (Pseudomonas aeruginosa) | selectivity ratio [4] | HC50 [5] | Activity (Cell membrane [6]) | Activity (Cell membrane [7]) | Activity (Cell membrane [8]) | Activity (Cell membrane [9]) | Activity (Escherichia coli [10]) | Activity (Staphylococcus aureus [11])
CCCCCCCCCCCCCCCCNC(=O)CN(C[C@@H](N)CCCCN)S(=O)(=O)Cc1ccccc1 | 20 mg/L (≈ 35.3 µM) | 5 mg/L (≈ 8.82 µM) | 5 mg/L (≈ 8.82 µM) | 5 mg/L (≈ 8.82 µM) | > 50 mg/L | – | – | – | – | – | – | – | –
CCCCCCCCCCCCCC(=O)N[C@@H](CCCCN)C(=O)N[C@@H](CCCCN)CN(CC(=O)N[C@@H](CCCCN)CN(CC(N)=O)S(=O)(=O)Cc1ccccc1)S(=O)(=O)Cc1ccccc1 | 5 mg/L (≈ 4.97 µM) | 5 mg/L (≈ 4.97 µM) | 8 mg/L (≈ 7.95 µM) | 2 mg/L (≈ 1.99 µM) | 5 mg/L (≈ 4.97 µM) | 50 | 100 µg/mL | – | – | – | – | – | –
CCCCCCCCCC(=O)N[C@@H](CCCCN)C(=O)N[C@@H](CCCCN)CN(CC(N)=O)S(=O)(=O)Cc1ccccc1 | > 50 mg/L | > 50 mg/L | > 50 mg/L | > 50 mg/L | > 50 mg/L | – | – | – | – | – | – | – | –
CCCCCCCCCCCCCC(=O)N[C@@H](CCCCN)C(=O)N[C@@H](CCCCN)CN(CC(N)=O)S(=O)(=O)Cc1ccccc1 | 5 mg/L (≈ 7.34 µM) | 2 mg/L (≈ 2.94 µM) | 5 mg/L (≈ 7.34 µM) | 5 mg/L (≈ 7.34 µM) | 5 mg/L (≈ 7.34 µM) | 25 | 125 µg/mL | Active | Active | Active | Active | Active | Active
CCCCCCCCCCCCCCCC(=O)N[C@@H](CCCCN)CN(CC(=O)N[C@@H](CCCCN)CN(CC(N)=O)S(=O)(=O)Cc1ccccc1)S(=O)(=O)Cc1ccccc1 | 20 mg/L (≈ 22.1 µM) | > 50 mg/L | 8 mg/L (≈ 8.83 µM) | 8 mg/L (≈ 8.83 µM) | > 50 mg/L | – | – | – | – | – | – | – | –
CCCCCCCCCCCC(=O)N[C@@H](CCCCN)C(=O)N[C@@H](CCCCN)CN(CC(N)=O)S(=O)(=O)Cc1ccccc1 | 20 mg/L (≈ 30.6 µM) | 5 mg/L (≈ 7.66 µM) | > 50 mg/L | 20 mg/L (≈ 30.6 µM) | 8 mg/L (≈ 12.3 µM) | – | – | – | – | – | – | – | –
CCCCCCCCCCCCCCCC(=O)N[C@@H](CCCCN)C(=O)N[C@@H](CCCCN)CN(CC(=O)N[C@@H](CCCCN)CN(CC(N)=O)S(=O)(=O)Cc1ccccc1)S(=O)(=O)Cc1ccccc1 | 5 mg/L (≈ 4.83 µM) | 8 mg/L (≈ 7.73 µM) | 5 mg/L (≈ 4.83 µM) | 2 mg/L (≈ 1.93 µM) | 8 mg/L (≈ 7.73 µM) | 25 | 50 µg/mL | – | – | – | – | – | –
CCCCCCCCCCCCCCCCCC(=O)N[C@@H](CCCCN)C(=O)N[C@@H](CCCCN)CN(CC(N)=O)S(=O)(=O)Cc1ccccc1 | 20 mg/L (≈ 27.1 µM) | > 50 mg/L | 5 mg/L (≈ 6.78 µM) | 2 mg/L (≈ 2.71 µM) | > 50 mg/L | – | – | – | – | – | – | – | –
CCCCCCCCCCCCCCCC(=O)N[C@@H](CCCCN)CN(CC(N)=O)S(=O)(=O)Cc1ccccc1 | 8 mg/L (≈ 13.8 µM) | > 50 mg/L | 5 mg/L (≈ 8.61 µM) | 5 mg/L (≈ 8.61 µM) | > 50 mg/L | – | – | – | – | – | – | – | –
CCCCCCCCCCCCCCCCNC(=O)CN(C[C@H](CCCCN)NC(=O)[C@@H](N)CCCCN)S(=O)(=O)Cc1ccccc1 | 20 mg/L (≈ 28.8 µM) | 5 mg/L (≈ 7.19 µM) | 5 mg/L (≈ 7.19 µM) | 5 mg/L (≈ 7.19 µM) | > 50 mg/L | – | – | – | – | – | – | – | –
CCCCCCCCCCCCCCCC(=O)N[C@@H](CCCCN)C(=O)N[C@@H](CCCCN)CN(CC(N)=O)S(=O)(=O)Cc1ccccc1 | 5 mg/L (≈ 7.05 µM) | 5 mg/L (≈ 7.05 µM) | 5 mg/L (≈ 7.05 µM) | 5 mg/L (≈ 7.05 µM) | 20 mg/L (≈ 28.2 µM) | – | – | – | – | – | – | – | –

From ChEMBL document CHEMBL4715840, “Antibacterial activity of lipo-α/sulfono-γ-AA hybrid peptides” (Eur J Med Chem, 2020)
